Screening results deposited in PubChem BioAssay by Broad Institute.
Sampled rows, rich in hits. Any-hit rate of the full collection: about 2.4%.
Ecoli rRNA inh: reduced GFP signal of wild-type E. coli, primary screen, bacterial rRNA inhibitor project, GFP/RFP fluorescence, OD600, single point. AID 720706, 2013. 350,000 tested, 1.6% active. E. coli WT GFP vs humanized-ribosome RFP mutants, 24 h; active compounds read low; DMSO median 0, no signal -100. GFP signal change (wild-type ribosome), % (test concentration not listed);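 active = significant combined selectivity score with lowered wild-type GFP, culture density cut under 30%, mutant RFP and density less affected; inactive = any of these conditions unmet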
EWS-Fli block: EWS/Fli-driven NR0B1 reporter inhibitors, primary screen, A673 cells, NR0B1 luciferase, luminescence, MLPCN library. viability-normalised. 350,000 tested, 0.67% active. AID 651661, 2012. inhibition, % at 12.6 µM;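 active = mean inhibition of at least 50% after viability correction, with every replicate also passing that limit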;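 note: firefly luciferase signal divided by Alamar Blue viability fluorescence both relative to DMSO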
E-selectin induc: E-selectin induction in HUVECs, primary screen, imaging, HUVEC, immunofluorescence imaging, single point; normalized: neutral wells 0, TNF-alpha wells 100; P16581; 260,000 tested, 0.37% active; activation, % at 7.58 µM; AID 686992, 2013;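 active = mean E-selectin-positive cell signal at least 10% of the positive control, reached in at least 60% of replicates, without over 20% cell loss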
Target sequence (P16581 whole entry, looked up): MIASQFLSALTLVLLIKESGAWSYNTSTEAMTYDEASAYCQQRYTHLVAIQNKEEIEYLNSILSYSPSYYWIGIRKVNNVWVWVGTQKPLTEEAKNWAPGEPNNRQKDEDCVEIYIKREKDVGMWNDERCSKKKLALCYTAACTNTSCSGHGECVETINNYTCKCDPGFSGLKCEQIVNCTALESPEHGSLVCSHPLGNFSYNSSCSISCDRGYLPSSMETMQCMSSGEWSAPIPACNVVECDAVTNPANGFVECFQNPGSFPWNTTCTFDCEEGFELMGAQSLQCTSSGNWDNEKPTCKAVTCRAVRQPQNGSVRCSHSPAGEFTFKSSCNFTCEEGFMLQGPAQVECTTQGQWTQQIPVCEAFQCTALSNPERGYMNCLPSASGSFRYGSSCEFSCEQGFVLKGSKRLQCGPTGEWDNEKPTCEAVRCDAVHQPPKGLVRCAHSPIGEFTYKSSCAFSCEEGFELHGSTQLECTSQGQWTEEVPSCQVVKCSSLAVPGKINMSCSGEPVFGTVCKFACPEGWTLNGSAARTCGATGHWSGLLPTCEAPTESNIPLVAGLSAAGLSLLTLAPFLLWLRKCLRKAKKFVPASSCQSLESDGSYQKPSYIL
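assay system = HUVEC, human umbilical vein endothelial cells | input = 3,000 HUVEC seeded per well | medium = EGM-2 growth medium on 0.1% gelatin-coated wells | dosing = one compound dose added by pin transfer | signal = immunofluorescence imaging | read-out basis = % PE-positive cells | control set = TNF-alpha, DMSO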
LGR2 inh: inhibitors of bursicon-induced LGR2 CRE-luciferase signal, primary screen, cell-based, HEK293, CRE-luciferase reporter, bursicon stimulation. inhibition, % at 9.99 µM. Drosophila bursicon receptor LGR2 (rickets). 380,000 tested, 0.35% active. bursicon-stimulated, 4 h. AID 720647, 2013;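 active = drop in luminescence signal, shown as inhibition above about 50% in the replicate tests, limit read from the data, passing the limit was not always enough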;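 note: agonist challenge used bursicon conditioned medium at about half maximal strength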
* hit, by the source's call; u = inconclusive; x = no result shown.

SMILES | Ecoli rRNA inh | EWS-Fli block | E-selectin induc | LGR2 inh
Nc1c2c(nc3sc4c(c13)CCCCC4)CCCC2 | -23* | -18 | x | -52
O=C1Nc2ccccc2/C1=C/c1cnc[nH]1 | -2 | -28 | x | 6
COC(=O)C1=C(N)Oc2cc(C)oc(=O)c2C12C(=O)Nc1ccccc12 (stereo not given) | -23* | 12 | 3 | 14
CCCC#Cc1ccc([C@H]2[C@H]3CN(C(=O)Cc4ccccn4)CCCCN3[C@H]2CO)cc1 | -1 | 9 | 0 | 10
COc1ccc(OC(=O)N(C)C[C@@H]2OCc3ccccc3-c3c(n(C)c4ccccc34)C(=O)N([C@@H](C)CO)C[C@@H]2C)cc1 | -1 | -1 | 0 | -8
CC(=O)O[C@H]1CCC2C3CCC4=CC(=O)CCC4=C3C=C[C@@]21C (stereo not given in full) | -18* | 3 | 0 | -26
O=c1[nH]c2ccccc2n1C1CCN(C(c2cccc3ccccc23)c2nnnn2Cc2ccccc2)CC1 (stereo not given) | 26 | 12 | x | 28
O=C(CF)N(O)c1ccc(C=Cc2ccccc2)cc1 | -5 | -26 | 0 | 58*
COc1cc2c(c(OC)c1OC)-c1ccc(O)cc1[C@@H](NC(C)=O)CC2 | 11 | 51* | 0 | 1
CN(C)C(=O)Oc1ccc(OCc2nc3ccccc3[nH]2)cc1 | -22 | 40 | x | 53*
C[C@]12CCC3[C@@H](CCC4=CC(=O)CC[C@@]43CO)C1CCC2=O (stereo not given in full) | 13 | -4 | 0 | 6
C=C1C(=O)OC2CC3(C)OC3C3OC3C3=CC(OC3=O)C12 (stereo not given) | x | 58* | x | x
O=c1[nH]c2ccccc2n1C1CCN(C(CCc2ccccc2)c2nnnn2C2CCCC2)CC1 (stereo not given) | 3 | 28 | 0 | 65*
CCOC(=O)[C@]12Cc3cc(OC)ccc3[C@H]1N(C1CCCCC1)C(=O)c1ccccc12 | -52 | 57* | 11 | 50*
Cc1ccccc1-c1ccc([C@@H]2[C@@H](CO)N3CCCCN(C(=O)Cc4ccccn4)C[C@@H]23)cc1 | 2 | -2 | 0 | -1
CC1OC(OC2C=C3CCC4C(CCC5(C)C(c6ccc(=O)oc6)CCC45O)C3(C)CC2)C(O)C(OC2OC(CO)C(O)C(O)C2O)C1O (stereo not given) | x | u | x | 85*
CC/C=C/CC(=O)N[C@@H](c1ccccc1)[C@@H](O)C(=O)O[C@H]1C[C@@]2(O)[C@@H](OC(=O)c3ccccc3)C3[C@](C)(C(=O)[C@H](OC(C)=O)C(=C1C)C2(C)C)[C@@H](O)C[C@H]1OC[C@@]31OC(C)=O (stereo not given in full) | 12 | 36 | x | x
CC(C)NC(=O)N1C[C@@H]2C(c3ccc(Br)cc3)[C@H](C1)N2C (stereo not given in full) | 0 | x | x | x
CCOC(=O)[C@]12Cc3cc(Cl)ccc3[C@H]1N(C(C)C)C(=O)c1ccccc12 | -54 | 29 | 0 | 73*
CC1(C)OC(c2ccccc2)=C/C(=C/C=C2C(=O)NC(=S)NC2=O)O1 | 60 | 13 | 533* | 4
C/C=C/c1ccc(C2[C@H]3CNC[C@@H]2N3CC2CC2)cc1 (stereo not given in full) | 3 | 5 | 0 | -15
COC(=O)[C@@H]1[C@@H](CO)[C@@H]2Cn3c(cccc3=O)[C@H]1N2C(=O)C1CC1 | 3 | 4 | 0 | -14
CC(C)C(NC(=O)C(C(C)C)N(C)C)C(=O)N(C)C(C(=O)N1CCCC1C(=O)N1CCCC1C(=O)NCc1ccccc1)C(C)C (stereo not given) | 8 | 56* | 0 | -16
CC1=C(O)C(=O)C=C2C1=CC=C1C2(C)CCC2(C)C3CC(C)(C(=O)O)CCC3(C)CCC12C (stereo not given) | 3 | 65* | 2 | x
CN1[C@@H]2CN(S(C)(=O)=O)C[C@H]1C2c1ccccc1 (stereo not given in full) | 1 | x | x | x
SMILES | Ecoli rRNA inh | EWS-Fli block | E-selectin induc | LGR2 inh
NC1=C([N+](=O)[O-])C(c2ccc3c(c2)OCO3)c2c(c3ccccc3oc2=O)O1 (stereo not given) | -29* | 10 | x | 9
COC(=O)[C@@H]1[C@@H](CO)[C@@H]2Cn3c(cccc3=O)[C@@H]2N1CC1CC1 | 2 | 7 | 0 | 31
O=c1[nH]c2ccccc2n1C1CCN(C(c2cc3ccccc3o2)c2nnnn2Cc2ccccc2)CC1 (stereo not given) | 10 | 16 | 4 | 72*
CN1[C@@H]2CN(S(C)(=O)=O)C[C@H]1C2c1ccc(Br)cc1 (stereo not given in full) | 2 | x | x | x
CC[C@H]1C=C(C(=O)N[C@@]2(C(=O)O)C[C@H]2CC)[C@H]2CCC(=O)[C@H]2C1 | x | -8 | x | x
O=[N+]([O-])c1ccc(N2CC2)c([N+](=O)[O-])c1 | -16* | 9 | 0 | 7
O=c1[nH]c(O)c(N=Nc2ccc3c(c2)OCCO3)c(=O)[nH]1 | 26 | 29 | x | 67*
N[C@@H](Cc1ccc(N(CCCl)CCCl)cc1)C(=O)O | 5 | 35 | 0 | -23
CCOC(=O)[C@]12Cc3cc(Cl)ccc3[C@H]1N(Cc1ccccc1)C(=O)c1cc(OC)ccc12 | -31 | 24 | 0 | u
COC(=O)C[C@H]1CC[C@@H]2NC[C@H](O)COC[C@H]2O1 | 1 | -1 | 0 | -13
CC(=O)N1C[C@@H]2C(c3ccccc3)[C@H](C1)N2CC1CC1 (stereo not given in full) | 1 | x | x | x
Cc1cccc(C)c1-n1nnnc1C(c1cc2ccccc2o1)N1CCC(n2c(=O)[nH]c3ccccc32)CC1 (stereo not given) | 4 | 13 | 1 | 78*
COC(=O)[C@]12OC[C@]34C([C@@H](O)[C@@H]1O)[C@]1(C)CC(=O)C(O)=C(C)[C@@H]1C[C@H]3OC(=O)[C@H](O)[C@@H]24 (stereo not given in full) | 15 | -20 | 0 | 93*
CCOC(=O)c1c(C)n(C(C)C)c2ccc(OC)cc12 | -28* | 0 | 5 | -11
C=CCN1[C@@H]2CN(CC(F)(F)F)C[C@H]1C2c1ccc(Br)cc1 (stereo not given in full) | -5 | x | x | x
C[C@@H]1CN([C@@H](C)CO)C(=O)c2c(c3ccccc3n2C)-c2ccccc2CO[C@@H]1CN(C)C(=O)Oc1ccccc1 | 0 | x | 0 | -5
Cc1cccc(S(=O)(=O)N2[C@@H]3Cn4c(ccc(-c5ccccc5)c4=O)[C@H]2[C@@H](C(=O)O)[C@@H]3CO)c1 | 0 | 10 | 0 | -2
